This is a sample that favours compounds with a hit; in the whole collection about 1.2% have one here.
Tb hexokinase: blocks Trypanosoma brucei hexokinase 1 activity; 0.11% of 220,000 active; recombinant TbHK1, G6PDH-coupled NADH A340; inhibition, % at 10 µM;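 active means inhibition of 50% or more in the single-dose primary screen; inactive means inhibition below 50%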
PERK inh: human PERK inhibition, primary cell-based screen. inhibition, % at 5.6 µM. CHO PERK-DD fusion, SEAP luminescence translation reporter. 0.17% of 220,000 active. Q9NZJ5;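 active means inhibition above the mean inhibition of all tested compounds plus 3 SD, set separately per screening campaign, cut at about 2.9% in these data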;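 further: PERK kinase domain activated by AP20187 dimerizer at 100 nM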
HSV replic up: HSV replication enhancement. HSV replication augmentation in cells, fold increase. maximum fold increase. 0.005% of 220,000 active. AID 1956; in the data active means maximum fold increase above about 1.5; inconclusive means no clear call, values can overlap the other calls; tested in PC3 cells
Autophagy HCS: modulators of autophagy. MEF GFP-LC3 puncta imaging; test concentration mostly 10 µM. calls only at 10 µM (by protocol). 0.98% of 190,000 active. AID 463193;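 active means percentage of spot-positive cells more than 3 SD above its plate mean, without a fluorescence outlier flag or 80% toxicity; inconclusive means no clear call, values can overlap the other calls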
Dynein cargo inh: dynein cargo transport inhibition; z-score, hits read low; 0.47% of 220,000 active; 3617.4 mouse cells, GR-EGFP nuclear translocation imaging; test concentration mostly 20 µM; stimulated with dexamethasone, 1 µM; stronger effect = lower value;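 active means plate z-score of nuclear minus cytoplasmic receptor signal below a set negative limit, without overly bright fluorescence or cell loss, cut at about -3.5 in these data, passing the limit was not always enough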;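 further: z-score of nuclear minus cytoplasmic ring GR-EGFP intensity difference per well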
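Buffer or medium: tet-free, stripped-serum medium; Also added: dexamethasone, 1.0 µM final; Technique: high-content fluorescence imaging after fixation; Times: 48 h induction, 1 h compound, 30 min dex at 37 °C; Read-out: per-cell GR-EGFP intensity, nucleus versus surrounding cytoplasmic ring, well-averaged.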
HKDC1 inh: inhibitors of human hexokinase HKDC1. Q2TB90. recombinant HKDC1, G6PDH/diaphorase resazurin coupled fluorescence. inhibition, % at 20 µM. 0.16% of 340,000 active. AID 493160;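 active means inhibition above about 35% when tested at 20 µM, limit read from the data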
Target sequence (Q2TB90 whole entry, looked up): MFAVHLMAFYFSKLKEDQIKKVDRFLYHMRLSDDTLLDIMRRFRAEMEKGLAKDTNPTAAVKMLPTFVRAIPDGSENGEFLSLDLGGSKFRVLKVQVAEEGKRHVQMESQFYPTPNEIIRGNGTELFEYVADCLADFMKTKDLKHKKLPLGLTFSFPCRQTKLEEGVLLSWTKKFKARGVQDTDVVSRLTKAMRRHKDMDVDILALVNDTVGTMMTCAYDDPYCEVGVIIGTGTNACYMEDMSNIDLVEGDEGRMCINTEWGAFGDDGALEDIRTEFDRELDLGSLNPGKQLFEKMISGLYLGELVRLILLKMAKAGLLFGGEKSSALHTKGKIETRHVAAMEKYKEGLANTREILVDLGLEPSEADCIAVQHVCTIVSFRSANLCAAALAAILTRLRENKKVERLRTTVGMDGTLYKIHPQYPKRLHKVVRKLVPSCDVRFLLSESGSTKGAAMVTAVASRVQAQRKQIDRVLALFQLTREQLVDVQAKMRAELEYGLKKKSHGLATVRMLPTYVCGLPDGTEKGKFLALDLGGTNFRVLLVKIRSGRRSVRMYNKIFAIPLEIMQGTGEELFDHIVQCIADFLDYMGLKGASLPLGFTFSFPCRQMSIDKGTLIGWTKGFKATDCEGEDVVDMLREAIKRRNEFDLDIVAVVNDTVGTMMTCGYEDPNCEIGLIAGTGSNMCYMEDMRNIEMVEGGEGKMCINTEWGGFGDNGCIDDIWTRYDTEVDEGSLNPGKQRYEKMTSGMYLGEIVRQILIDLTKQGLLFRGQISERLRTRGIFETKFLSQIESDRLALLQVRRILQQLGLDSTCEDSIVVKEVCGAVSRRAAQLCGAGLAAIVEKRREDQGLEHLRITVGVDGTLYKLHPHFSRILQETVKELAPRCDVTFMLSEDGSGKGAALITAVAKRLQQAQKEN
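Test system: recombinant HKDC1 (HK5) hexokinase enzyme, produced in-house / Doses: 20 µM test compound, 1% DMSO / Timing: 90 min, room temperature / Detection: G6PDH/diaphorase-coupled fluorescence, 1 mM NADP, 100 µM resazurin, 525/613 nm / Control set: DMSO wells with and without enzyme mix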
Of the large screens only hits and unclear results are named; the others gave an inactive call.

CCn1c(C)c(C(C)=O)c(N2CCN(C(c3ccccc3)c3ccccc3)CC2)nc1=S	Autophagy HCS active
O=C(c1cc(COc2ccc(F)cc2Cl)on1)N1CCCC(c2ccccc2)C1 (configuration not stated)	Autophagy HCS active
Nc1ccccc1C(=O)N1CCCC1	PERK inh 3.1
Cn1cc(CCC(=O)NCCCc2ccccc2)c2ccccc21	none (no result: Tb hexokinase, PERK inh, HSV replic up, Autophagy HCS, Dynein cargo inh)
CCC(C)c1c(NS(=O)(=O)c2ccc(C)cc2)o[nH]c1=O (configuration not stated)	none (no result: Tb hexokinase, PERK inh, HSV replic up, Autophagy HCS, Dynein cargo inh)
CCOC(=O)c1cc(CC)sc1NC(=O)c1cc([N+](=O)[O-])ccc1N1CCOCC1	Autophagy HCS active
O=C(Oc1oc(-c2ccco2)nc1C=Nc1ccccc1)c1ccco1	none (no result: HSV replic up)
Cc1ccccc1-n1nc(C(=O)O)cc1-c1ccccc1	PERK inh 3.1
CC(=O)Nc1ccc(C(=O)OCC(=O)N2CCC(Cc3ccccc3)CC2)cc1	none (no result: Tb hexokinase, PERK inh, HSV replic up, Autophagy HCS, Dynein cargo inh)
O=C(Nc1cc(S(=O)(=O)N2CCCCC2)ccc1Cl)c1ccccc1NS(=O)(=O)c1ccc(F)cc1	Autophagy HCS active
Nc1ccccc1Oc1ncc(C(F)(F)F)cc1Cl	PERK inh 2.9
COc1cccc(-c2noc(-c3ccoc3C)n2)c1	PERK inh 3.1
O=C(CSc1nc2c(sc3ccccc32)c(=O)n1CCc1ccccc1)NCc1ccco1	Autophagy HCS active
COC(=O)c1c(-c2ccc(OC)cc2)sc2ccc(N3CCOCC3)cc12	none (no result: Tb hexokinase, PERK inh, HSV replic up, Autophagy HCS, Dynein cargo inh)
CC1CCCC(N2CCN(C(=O)c3ccc([N+](=O)[O-])cc3)CC2)C1 (configuration not stated)	none (no result: Tb hexokinase, PERK inh, HSV replic up, Autophagy HCS, Dynein cargo inh)
COc1ccc(C(=O)/C=C/c2ccccc2OC)c(OC(=O)c2ccc([N+](=O)[O-])cc2)c1	none
O=C1/C(=C\c2ccco2)CCC/C1=C\c1ccco1	none
COc1cccc(CNC23CC4CC(CC(C4)C2)C3)c1OCc1ccccc1	Autophagy HCS active
CN(C)S(=O)(=O)c1ccc(C(=O)OCc2nnc(-c3ccccc3)o2)cc1	none (no result: Autophagy HCS)
CCCn1c(=O)cc(N)n(-c2ccc(OC(F)(F)F)cc2)c1=O	none (no result: Tb hexokinase, PERK inh, HSV replic up, Autophagy HCS, Dynein cargo inh)
NS(=O)(=O)c1cccc(NC(=O)COC(=O)CCN2C(=O)c3ccccc3C2=O)c1	none (no result: Tb hexokinase, PERK inh, HSV replic up, Autophagy HCS, Dynein cargo inh)
Cc1nnc2c3ccccc3c(-c3ccc(O)cc3)nn12	none (no result: HSV replic up)
O=C(Nc1cccnc1)c1ccc(-c2cc(Cl)ccc2Cl)o1	none
CC(=O)N1CC(C)Sc2ccc(S(=O)(=O)NC(C)c3ccccc3)cc21 (configuration not stated)	none (no result: Tb hexokinase, PERK inh, HSV replic up, Autophagy HCS, Dynein cargo inh)
CNC(=O)COc1coc(CN2CCN(c3ccc(OC)cc3)CC2)cc1=O	none (no result: Tb hexokinase, PERK inh, HSV replic up, Autophagy HCS, Dynein cargo inh)
CCOc1ccccc1NC(=O)C(NCC1(N2CCCCC2)CCCCC1)c1ccccc1 (configuration not stated)	Autophagy HCS active (no result: HSV replic up)
COc1ccc(-n2nc(C(=O)NCC(=O)Nc3cccc(Cl)c3)c3ccccc3c2=O)cc1	none (no result: Tb hexokinase, PERK inh, HSV replic up, Autophagy HCS, Dynein cargo inh)
CCN(CC)CCNC(=O)CSc1c2c(nc3cc(Cl)ccc13)CCCC2	Dynein cargo inh -3.9
NC(N)=NCCCS(=O)(=O)Nc1ccc(Nc2c3ccccc3nc3cc([N+](=O)[O-])ccc23)cc1	none (no result: Tb hexokinase, PERK inh, HSV replic up, Autophagy HCS, Dynein cargo inh)
Cc1cc(C)n(C(=O)N(c2ccccc2)c2ccccc2)n1	none (no result: Tb hexokinase, PERK inh, HSV replic up, Autophagy HCS, Dynein cargo inh)
Cc1cccc(/C=N/Nc2cc(N3CCOCC3)nc(N3CCOCC3)n2)c1	Autophagy HCS active
N#CC(c1ccc(Cl)cc1)c1ccc2c(C(F)(F)F)cc(C(F)(F)F)nc2n1 (configuration not stated)	Autophagy HCS active
CC1(C)CC(=O)C2=C(C1)C(c1cn(-c3ccccc3)nc1-c1ccccc1)C(C#N)=C(N)O2 (configuration not stated)	none
CCc1cc[n+](-c2nc3ccccc3nc2[N-]S(=O)(=O)c2ccc(Br)s2)cc1	Autophagy HCS active
O=C(CSc1nnc(COc2ccccc2)n1Cc1ccco1)c1ccc(F)cc1	Autophagy HCS active
COc1ccccc1NC(=O)COC(=O)c1ccc2ccccc2n1	none (no result: Tb hexokinase, PERK inh, HSV replic up, Autophagy HCS, Dynein cargo inh)
c1ccc2c(c1)ncn2-c1ccc(-c2ccnc3ncnn23)cc1	Autophagy HCS active
COc1ccc(C(=O)/C=C/C(=O)N(Cc2ccccc2OC)C(C(=O)NC2CCCCC2)c2ccncc2)c(O)c1 (configuration not stated)	none
O=C(N/N=C/C(Br)=C\c1ccccc1)c1n[nH]c2c1CCC2	Autophagy HCS active (no result: HSV replic up)
c1ccc2nc(-c3ccc(N4CCOCC4)cc3)ccc2c1	none (no result: Dynein cargo inh)
Cn1c(N)c(C(=O)COC(=O)CCCc2nc3ccccc3s2)c(=O)n(C)c1=O	Autophagy HCS active
O=C(Nc1cc(S(=O)(=O)N2CCCCC2)ccc1O)c1ccccc1NS(=O)(=O)c1ccc(F)cc1	none
Cc1ccc(N2CN=c3s/c(=C\c4ccccn4)c(=O)n3C2)cc1	PERK inh 3.1
COc1cccc(OCc2nc3ncc(Br)cc3[nH]2)c1	none
Cn1c(/C(C#N)=C/c2ccc(-c3ccc(S(N)(=O)=O)cc3)o2)nc2ccccc21	Autophagy HCS active (no result: HSV replic up)
O=C(OCCN1C(=O)c2cccc3c(N4CCOCC4)ccc(c23)C1=O)c1cc(Cl)cc(Cl)c1	HSV replic up inconclusive, Autophagy HCS active (no result: HKDC1 inh)
Cc1cccc(N2C(N)=C(C#N)C(C#N)(C#N)C2c2ccccc2)c1 (configuration not stated)	none
CCC(NC(=O)Nc1nnc(C(F)(F)F)s1)(C(F)(F)F)C(F)(F)F	Autophagy HCS active
CCCCCCCn1c2c(c(=N)c3c1CCC3)CCCC2	Autophagy HCS active
O=c1[nH]cc([N+](=O)[O-])cc1Br	Autophagy HCS active
OCCCN=c1cc(-c2ccccc2)oc2ccc(Cl)cc12	none
CC(CCC(C)C(C)(C)C)[C@@H]1CC[C@H]2C3C[C@H](OS(O)(=S)=S)[C@H]4C[C@H](OS(O)(=S)=S)[C@@H](OS(O)(=S)=S)C[C@]4(C)[C@H]3CC[C@]12C (some centres not stated) (tested in a mixture with another compound)	HKDC1 inh 81.2 (no result: Tb hexokinase, PERK inh, HSV replic up, Autophagy HCS, Dynein cargo inh)
O=C(c1ccc(Br)cc1)c1cc([N+](=O)[O-])ccc1N1CCOCC1	Autophagy HCS active
COc1cccc(C(=O)Nc2ccc(NC(C)=O)cc2)c1	none
COc1ccc(OC)c(NC(=O)CSc2nnc(-c3cnccn3)n2C)c1	none (no result: Tb hexokinase, PERK inh, HSV replic up, Autophagy HCS, Dynein cargo inh)
COc1cc(-c2ccc(NC(=O)CN3CCC(C)CC3)c(OC)c2)ccc1NC(=O)CN1CCC(C)CC1	Autophagy HCS active (no result: HSV replic up)
COc1ccc(C)cc1-n1nnnc1SCC(=O)c1ccc2c(c1)OCCO2	none
Cc1ccc(S(=O)(=O)NCCC(=O)NC2CC2)cc1	none (no result: Tb hexokinase, PERK inh, HSV replic up, Autophagy HCS, Dynein cargo inh)
COc1ccc(-c2cc(-c3ccccc3)c(C#N)c(S(C)=O)n2)cc1 (configuration not stated)	Autophagy HCS active
COc1ccc(S(=O)(=O)N2CCC(C(=O)Oc3cccc(C)c3)CC2)cc1OC	none (no result: Tb hexokinase, PERK inh, HSV replic up, Autophagy HCS, Dynein cargo inh)
CCN(CC)c1ccc(/C=C(\C#N)c2nc(-c3cccs3)c(NC(C)=O)s2)cc1	HSV replic up inconclusive, Autophagy HCS active (no result: HKDC1 inh)
COc1ccc(C2c3[nH]c4ccccc4c3CCN2Cc2cccn2-c2ncccn2)cc1C (configuration not stated)	Autophagy HCS active
